The text below walks through data of ChEMBL document CHEMBL1157578, “Design, synthesis, and biological evaluation of novel water-soluble triptolide derivatives: Antineoplastic activity against imatinib-resistant CML cells bearing T315I mutant Bcr-Abl” (Bioorg Med Chem, 2010).

Activity calls are given as the source filed them. No cut-off for these calls is given here.

The subject of data set [1] is KBM5. Description: Cytotoxicity against human KBM5 cells harboring wild type Bcr-Abl at 0.001 to 17 uM after 72 hrs by MTS assay. Format: functional, cell-based. The procedure, abridged: (§1)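 KBM5 (wild-type p210 Bcr-Abl) or KBM5-T315I cells in IMDM + 10% heat-inactivated FCS. The T315I subline was kept in 1 µM imatinib, removed 2–3 days before assay. Cells incubated 72 h with increasing concentrations. Viability by MTS at 490 nm, as percent of control; IC50 from dose–response curves.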

Data set [2] in a line: Aqueous solubility in water. Format: physicochemical. As to conditions: buffer.
The test system of data set [3] is KBM5. Description: Cytotoxicity against imatinib-resistant human KBM5 cells harboring Bcr-Abl T315I mutant at 0.001 to 17 uM after 72 hrs by MTS assay. It counts as functional, cell-based. The procedure, abridged:
as §1
On the technique in general: Formazan colour is commonly taken as a measure of viable cells.

Data set [4] in a line: Cytotoxicity against human KBM5 cells harboring wild type Bcr-Abl after 72 hrs by MTS assay. Format: functional, cell-based. The note with it: KBM5, 72 h. The procedure, abridged: as §1
A short description of data set [5]: Cytotoxicity against NHFB after 72 hrs by MTS assay. Further details: species or system Homo sapiens. The procedure, abridged:
(§2)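 MEF and NHFB fibroblasts cultured in DMEM + 10% FCS. Exposed to increasing concentrations for 72 h. Viability by MTS reagent, optical density at 490 nm.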

Data set [6] can be described thus: Cytotoxicity against mouse 32D cells harboring wild type Bcr-Abl after 72 hrs by MTS assay. Format: functional, cell-based. The procedure, abridged:
(§3)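 32D myeloid cells stably expressing wild-type or T315I Bcr-Abl, maintained in RPMI 1640 + 10% FBS. Treated with increasing concentrations for 72 h. Viability by MTS, optical density at 490 nm.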

A short description of data set [7]: Cytotoxicity against imatinib-resistant human KBM5 cells harboring Bcr-Abl T315I mutant after 72 hrs by MTS assay. It counts as functional, cell-based. The note with it: KBM5, 72 h. In outline:
as §1

The subject of a further data set is MEF. Description: Cytotoxicity against MEF after 72 hrs by MTS assay. Format: cell-based. The note with it: Mus musculus. The procedure, abridged:
as §2

Data set [8] in a line: Cytotoxicity against imatinib-resistant mouse 32D cells harboring Bcr-Abl T315I mutant after 72 hrs by MTS assay. It counts as functional, cell-based. In outline:
as §3

Data set [9] can be described thus: Downregulation of Bcr-Abl protein level in mouse 32D cells harboring Bcr-Abl T315I mutant after 18 hrs by Western blot analysis. Format: functional, cell-based. The procedure, abridged: (§4)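 Cells exposed for 18 h at the indicated concentrations. Whole-cell lysates made in RIPA buffer with phosphatase and protease inhibitors. Western blot for Bcr-Abl (c-Abl C-19), phospho-c-Abl Y245, phospho-RNA polymerase II, PARP, and actin as loading control.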

Data set [10] can be described thus: Downregulation of Bcr-Abl mRNA level in human KBM5 cells harboring wild type Bcr-Abl at 50 to 100 nM after 18 hrs by semi-quantitative RT-PCR analysis. It counts as functional, cell-based. In outline:
(§5)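 KBM5 and KBM5-T315I cells exposed to 50 or 100 nM, or control medium, for 18 h. Bcr-Abl and GAPDH mRNA measured by semi-quantitative RT-PCR; products run on 1% agarose and stained with ethidium bromide.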

The nature of data set [11]: Downregulation of Bcr-Abl protein level in human KBM5 cells harboring wild type Bcr-Abl after 18 hrs by Western blot analysis. It counts as functional, cell-based. In outline:
as §4
For orientation: In western blotting, separated proteins are transferred to a membrane and probed.

The test system of the next data set is DU-145. Description: Inhibition of RNA polymerase 2 in human DU145 cells assessed as decrease in polymerase 2 phosphorylation at 50 to 100 nM after 18 hrs by Western blot analysis. Format: cell-based.
The test system of data set [12] is KBM5. Description: Induction of apoptosis in human KBM5 cells harboring Bcr-Abl T315I mutant assessed as PARP cleavage at 50 to 100 uM after 18 hrs by Western blot analysis. It counts as functional, cell-based.
Another data set deals with HeLa. The experiment in a line: Inhibition of RNA polymerase 2 in human HeLa cells assessed as decrease in polymerase 2 phosphorylation at 50 to 100 nM after 18 hrs by Western blot analysis. It counts as cell-based.
Another data set concerns HCT-116. The experiment in a line: Inhibition of RNA polymerase 2 in human HCT116 cells assessed as decrease in polymerase 2 phosphorylation at 50 to 100 nM after 18 hrs by Western blot analysis. Format: cell-based.
The test system of data set [13] is KBM5. Description: Inhibition of RNA polymerase 2 in human KBM5 cells harboring wild type Bcr-Abl assessed as decrease in polymerase 2 phosphorylation after 18 hrs by Western blot analysis. It counts as cell-based. The procedure, abridged: as §4
A short description of data set [14]: Downregulation of Bcr-Abl mRNA level in human KBM5 cells harboring Bcr-Abl T315I mutant at 50 to 100 nM after 18 hrs by semi-quantitative RT-PCR analysis. It counts as functional, cell-based. In outline: as §5
A short description of data set [15]: Downregulation of Bcr-Abl protein level in mouse 32D cells harboring wild type Bcr-Abl after 18 hrs by Western blot analysis. Format: functional, cell-based. The procedure, abridged: as §4
For data set [16], the system named is KBM5. Description: Induction of apoptosis in human KBM5 cells harboring wild type Bcr-Abl assessed as PARP cleavage at 50 to 100 uM after 18 hrs by Western blot analysis. Format: functional, cell-based.
The nature of data set [17]: Downregulation of Bcr-Abl protein level in human KBM5 cells harboring Bcr-Abl T315I mutant after 18 hrs by Western blot analysis. It counts as functional, cell-based. In outline: as §4
Data set [18] has as its system KBM5. The experiment in a line: Inhibition of RNA polymerase 2 in human KBM5 cells harboring Bcr-Abl T315I mutant assessed as decrease in polymerase 2 phosphorylation after 18 hrs by Western blot analysis. It counts as cell-based. In outline: as §4

For `CCN(CC)CC(=O)O[C@@H]1[C@@]2(C(C)C)O[C@H]2[C@@H]2O[C@@]23[C@H]2CCC4=C(COC4=O)[C@@H]2C[C@@H]2O[C@]213`, the result with KBM5 [1] and in the data set with KBM5 [3] was Active. Also, the solubility entry in data set [2] is listed as “Soluble”. This compound showed an IC50 in data set [4] of 78 nM.
On to `CC(C)[C@]12O[C@H]1[C@@H]1O[C@@]13[C@H]1CCC4=C(COC4=O)[C@@H]1C[C@@H]1O[C@@]13[C@@H]2OC(=O)CN`, for which the half-inhibitory concentration (IC50) was found to be 11400 nM in data set [5]; 50 nM in data set [6]; 11.7 nM in [7]; 11100 nM in the data set with MEF; 44 nM in [8]; 19.2 nM in data set [4].
Turning to `CC(C)[C@]12O[C@H]1[C@@H]1O[C@]13[C@]1(O[C@H]1C[C@H]1C4=C(CC[C@@]13C)C(=O)OC4)[C@@H]2O` [TRIPTOLIDE], the half-inhibitory concentration (IC50) in data set [5] was determined as 8800 nM; in [6] it was 32 nM; in data set [7], 8.3 nM; in the data set with MEF, 9200 nM; in data set [8], 34 nM; in data set [4], 10.3 nM. For the same compound, the result in the data set with KBM5 [1] and in the data set on KBM5 [3] was Active. Also, in data set [2], the solubility entry is recorded as “Insoluble”.
Regarding `CC(C)[C@]12O[C@H]1[C@@H]1O[C@@]13[C@H]1CCC4=C(COC4=O)[C@@H]1C[C@@H]1O[C@@]13[C@@H]2OC(=O)CCl`, the outcome in the data set on KBM5 [1] and with KBM5 [3] was Active.
Consider `CC(C)[C@]12O[C@H]1[C@@H]1O[C@@]13[C@H]1CCC4=C(COC4=O)[C@@H]1C[C@@H]1O[C@@]13[C@@H]2OC(=O)CNc1nccc(-c2cccnc2)n1`, for which the result with KBM5 [1] and in the data set with KBM5 [3] was Active. The values for the concentration for half-maximal inhibition (IC50) in [7] and in data set [4] were 214 nM and 297 nM, respectively. Further, in [2], the solubility entry is on record as “Soluble”.
`CC(C)[C@]12O[C@H]1[C@@H]1O[C@@]13[C@H]1CCC4=C(COC4=O)[C@@H]1C[C@@H]1O[C@@]13[C@@H]2OC(=O)CN(CCO)CCO`: the result with KBM5 [1] and in the data set on KBM5 [3] was inactive. For the same compound, the IC50 in [7] stood at 1550 nM; in data set [4], 2800 nM.
`COC(=O)[C@H](C)NCC(=O)O[C@@H]1[C@@]2(C(C)C)O[C@H]2[C@@H]2O[C@@]23[C@H]2CCC4=C(COC4=O)[C@@H]2C[C@@H]2O[C@]213`: the result with KBM5 [1] and with KBM5 [3] was Active. Moreover, the values for the IC50 in data set [7] and in [4] were 14.2 nM and 18.6 nM, respectively. For the same compound, in [2], the solubility result is given as “Soluble”.
For `CNCC(=O)O[C@@H]1[C@@]2(C(C)C)O[C@H]2[C@@H]2O[C@@]23[C@H]2CCC4=C(COC4=O)[C@@H]2C[C@@H]2O[C@]213`, the result with KBM5 [1] and in the data set on KBM5 [3] was Active. Besides, the IC50 in data set [7] stood at 308 nM; in [4], 348 nM. The solubility result in [2] is listed as “Soluble”.
As for `CC(C)[C@]12O[C@H]1[C@@H]1O[C@@]13[C@H]1CCC4=C(COC4=O)[C@@H]1C[C@@H]1O[C@@]13[C@@H]2OC(=O)CNCCO`, the Activity result in data set [9], in data set [11], in data set [15] and in data set [17] was “Dose-dependent effect” each time. The IC50 in [5] worked out at 10000 nM; in data set [6], 61 nM; in data set [7] it was 19.7 nM; in the data set on MEF, 10400 nM; in data set [8] it was 74 nM; in data set [4] it was 18.2 nM. Further, the result (in [10]; with KBM5 [1]; in the data set on KBM5 [12]; with KBM5 [3]; in data set [14]; in the data set with KBM5 [16]) was Active. The inhibition entry in the data set on DU-145, with HeLa and in the data set on HCT-116 was “Active” each time. The solubility entry in [2] is on record as “Soluble”. The inhibition result in the data set with KBM5 [13] and in the data set on KBM5 [18] was “Dose-dependent effect” in each case.
For `CC(C)[C@]12O[C@H]1[C@@H]1O[C@@]13[C@H]1CCC4=C(COC4=O)[C@@H]1C[C@@H]1O[C@@]13[C@@H]2OC(=O)CNCCN`, the result in the data set on KBM5 [1] and with KBM5 [3] was Active. The IC50 is 950 nM in data set [7] and 774 nM in data set [4]. In addition, the solubility entry in data set [2] is reported as “Soluble”.
`CC(C)[C@]12O[C@H]1[C@@H]1O[C@@]13[C@H]1CCC4=C(COC4=O)[C@@H]1C[C@@H]1O[C@@]13[C@@H]2OC(=O)CNc1ccc(Cl)cc1`: the result in the data set on KBM5 [1] and in the data set with KBM5 [3] was inactive. In addition, the IC50 in data set [7] is 734 nM; in data set [4], 5020 nM.
Regarding `CCCCCCCCCCCCNCC(=O)O[C@@H]1[C@@]2(C(C)C)O[C@H]2[C@@H]2O[C@@]23[C@H]2CCC4=C(COC4=O)[C@@H]2C[C@@H]2O[C@]213`, the outcome in the data set with KBM5 [1] and with KBM5 [3] was inactive. The figures for the concentration for half-maximal inhibition (IC50) in data set [7] and in data set [4] were 1040 nM and 5420 nM, respectively.
Turning to `CC(C)[C@]12O[C@H]1[C@@H]1O[C@@]13[C@H]1CCC4=C(COC4=O)[C@@H]1C[C@@H]1O[C@@]13[C@@H]2OC(=O)CN1CCNCC1`, the result with KBM5 [1] and in the data set with KBM5 [3] was Active. Also, the half-maximal inhibitory concentration (IC50) was 548 nM in [7] and 496 nM in [4]. Moreover, in data set [2], the solubility entry was “Soluble”.

As usually defined, the IC50 is the concentration needed to halve the response being measured. Low readings indicate greater potency in that assay, high ones weaker potency in that assay.
